In ChEMBL document CHEMBL1123178, “Preparation and evaluation of radioiodinated (iodophenyl)cholines and their morpholinium and piperidinium analogues as myocardial perfusion imaging agents” (J Med Chem, 1986):

Assays:
[1] = Distribution in the blood after 5 min of intravenous administration; assay type: ADME, tissue-based
In short: (§1)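 Swiss white mice (20-25 g) anesthetized with sodium pentobarbital (80 mg/kg ip), then given 0.1-0.2 mL (74 kBq) of radioiodinated compound or 201Tl+ by tail-vein injection. Four mice per time point were killed by cardiac puncture/exsanguination at 5, 15, 30 and 60 min (some also at 90 and 120 min). Organs were excised, washed, blotted and weighed, blood was sampled, and radioactivity was counted against injection standards. Values are percent injected dose/g.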

[2] = Distribution in the muscle after 90 min of intravenous administration; assay type: ADME, tissue-based, Muscle tissue; settings: 1.5 h; in short: as §1
[3] = Distribution in the muscle after 120 min of intravenous administration; assay type: ADME, tissue-based, Muscle tissue; settings: 2 h; in short: as §1
[4] = Distribution in the bone after 15 min of intravenous administration; assay type: ADME, tissue-based, Bone element; settings: 0.25 h; in short: as §1
[5] = Distribution in the lung after 5 min of intravenous administration; assay type: ADME, tissue-based; in short: as §1
[6] = Distribution in the lung after 30 min of intravenous administration; assay type: ADME, tissue-based; settings: 0.5 h; in short: as §1
[7] = Distribution in the kidneys after 90 min of intravenous administration; assay type: ADME, tissue-based, Kidney; settings: 1.5 h; in short: as §1
[8] = Distribution in the bone after 5 min of intravenous administration; assay type: ADME, tissue-based, Bone element; in short: as §1
[9] = Distribution in the heart after 5 min of intravenous administration; assay type: ADME, tissue-based; in short: as §1
[10] = Distribution in the muscle after 15 min of intravenous administration; assay type: ADME, tissue-based, Muscle tissue; settings: 0.25 h; in short: as §1
[11] = Distribution in the liver after 5 min of intravenous administration; assay type: ADME, tissue-based; in short: as §1
[12] = Distribution in the heart after 30 min of intravenous administration; assay type: ADME, tissue-based; settings: 0.5 h; in short: as §1
[13] = Distribution in the spleen after 15 min of intravenous administration; assay type: ADME, tissue-based; settings: 0.25 h; in short: as §1
[14] = Distribution in the liver after 15 min of intravenous administration; assay type: ADME, tissue-based; settings: 0.25 h; in short: as §1
[15] = Distribution in the blood after 90 min of intravenous administration; assay type: ADME, tissue-based; settings: 1.5 h; in short: as §1
[16] = Distribution in the heart after 90 min of intravenous administration; assay type: ADME, tissue-based; settings: 1.5 h; in short: as §1
[17] = Distribution in the spleen after 90 min of intravenous administration; assay type: ADME, tissue-based; settings: 1.5 h; in short: as §1
[18] = Distribution in the bone after 90 min of intravenous administration; assay type: ADME, tissue-based, Bone element; settings: 1.5 h; in short: as §1
Mus musculus = assay: Distribution in the muscle after 30 min of intravenous administration; assay type: ADME, organism-based, Muscle tissue; settings: in vivo, 0.5 h; in short: as §1
[19] = Distribution in the bone after 60 min of intravenous administration; assay type: ADME, tissue-based, Bone element; settings: 1 h; in short: as §1
[20] = Distribution in the heart after 60 min of intravenous administration; assay type: ADME, tissue-based; settings: 1 h; in short: as §1
[21] = Distribution in the kidneys after 120 min of intravenous administration; assay type: ADME, tissue-based, Kidney; settings: 2 h; in short: as §1
[22] = Distribution in the liver after 120 min of intravenous administration; assay type: ADME, tissue-based; settings: 2 h; in short: as §1
[23] = Distribution in the blood after 15 min of intravenous administration; assay type: ADME, tissue-based; settings: 0.25 h; in short: as §1
[24] = Distribution in the spleen after 30 min of intravenous administration; assay type: ADME, tissue-based; settings: 0.5 h; in short: as §1
[25] = Distribution in the blood after 30 min of intravenous administration; assay type: ADME, tissue-based; settings: 0.5 h; in short: as §1
[26] = Distribution in the liver after 30 min of intravenous administration; assay type: ADME, tissue-based; settings: 0.5 h; in short: as §1
[27] = Distribution in the spleen after 60 min of intravenous administration; assay type: ADME, tissue-based; settings: 1 h; in short: as §1
[28] = Distribution in the muscle after 5 min of intravenous administration; assay type: ADME, tissue-based, Muscle tissue; in short: as §1
[29] = Distribution in the heart after 120 min of intravenous administration; assay type: ADME, tissue-based; settings: 2 h; in short: as §1
[30] = Distribution in the lung after 90 min of intravenous administration; assay type: ADME, tissue-based; settings: 1.5 h; in short: as §1
[31] = Distribution in the spleen after 120 min of intravenous administration; assay type: ADME, tissue-based; settings: 2 h; in short: as §1
[32] = Distribution in the liver after 90 min of intravenous administration; assay type: ADME, tissue-based; settings: 1.5 h; in short: as §1
[33] = Distribution in the bone after 120 min of intravenous administration; assay type: ADME, tissue-based, Bone element; settings: 2 h; in short: as §1
[34] = Distribution in the blood after 60 min of intravenous administration; assay type: ADME, tissue-based; settings: 1 h; in short: as §1
[35] = Distribution in the lung after 60 min of intravenous administration; assay type: ADME, tissue-based; settings: 1 h; in short: as §1
[36] = Distribution in the muscle after 60 min of intravenous administration; assay type: ADME, tissue-based, Muscle tissue; settings: 1 h; in short: as §1
[37] = Distribution in the spleen after 5 min of intravenous administration; assay type: ADME, tissue-based; in short: as §1
[38] = Distribution in the liver after 60 min of intravenous administration; assay type: ADME, tissue-based; settings: 1 h; in short: as §1
[39] = Distribution in the kidneys after 15 min of intravenous administration; assay type: ADME, tissue-based, Kidney; settings: 0.25 h; in short: as §1
[40] = Distribution in the heart after 15 min of intravenous administration; assay type: ADME, tissue-based; settings: 0.25 h; in short: as §1
[41] = Distribution in the bone after 30 min of intravenous administration; assay type: ADME, tissue-based, Bone element; settings: 0.5 h; in short: as §1
[42] = Distribution in the kidneys after 60 min of intravenous administration; assay type: ADME, tissue-based, Kidney; settings: 1 h; in short: as §1
[43] = Distribution in the kidneys after 5 min of intravenous administration; assay type: ADME, tissue-based, Kidney; in short: as §1
[44] = Distribution in the lung after 15 min of intravenous administration; assay type: ADME, tissue-based; settings: 0.25 h; in short: as §1
[45] = Distribution in the kidneys after 30 min of intravenous administration; assay type: ADME, tissue-based, Kidney; settings: 0.5 h; in short: as §1
[46] = Distribution in the lung after 120 min of intravenous administration; assay type: ADME, tissue-based; settings: 2 h; in short: as §1
[47] = Distribution in the blood after 120 min of intravenous administration; assay type: ADME, tissue-based; settings: 2 h; in short: as §1

C[N+]1(CCOc2cccc(I)c2)CCCCC1
Distribution [1]: 1.9%
Distribution [2]: 1%
Distribution [3]: 1.1%
Distribution [4]: 2%
Distribution [5]: 7.3%
Distribution [6]: 4.6%
Distribution [7]: 5.3%
Distribution [8]: 1.6%
Distribution [9]: 20%
Distribution [10]: 1%
Distribution [11]: 12.5%
Distribution [12]: 23.1%
Distribution [13]: 3.6%
Distribution [14]: 4.9%
Distribution [15]: 1.2%
Distribution [16]: 18.1%
Distribution [17]: 2.1%
Distribution [18]: 1.3%
Distribution (Mus musculus): 1.1%
Distribution [19]: 1.5%
Distribution [20]: 19.5%
Distribution [21]: 6%
Distribution [22]: 2%
Distribution [23]: 2.4%
Distribution [24]: 3.4%
Distribution [25]: 1.9%
Distribution [26]: 4.1%
Distribution [27]: 2.6%
Distribution [28]: 0.9%
Distribution [29]: 17.7%
Distribution [30]: 2.7%
Distribution [31]: 2.1%
Distribution [32]: 2.3%
Distribution [33]: 1.3%
Distribution [34]: 1.5%
Distribution [35]: 3.4%
Distribution [36]: 1%
Distribution [37]: 5%
Distribution [38]: 2.4%
Distribution [39]: 24%
Distribution [40]: 21.6%
Distribution [41]: 2%
Distribution [42]: 7.4%
Distribution [43]: 40.1%
Distribution [44]: 5.5%
Distribution [45]: 14.1%
Distribution [46]: 2.6%
Distribution [47]: 1.4%
